Source: ChEMBL document CHEMBL1150393, “Evaluation of radiolabeled (hetero)aromatic analogues of N-(2-diethylaminoethyl)-4-iodobenzamide for imaging and targeted radionuclide therapy of melanoma” (J Med Chem, 2008)

Columns and labels:
Conditions in all cases: in vivo
[1] = Biodistribution in tumor of C57BL/6 mouse bearing mouse B16-F0 cells at 0.74 to 0.92 MBq, iv after 1 hr; type: ADME, organism-based, Neoplasm
Procedure, shortened: (§1)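 [¹²⁵I]-labelled compound given iv by tail vein (0.1 µmol per mouse) to male C57BL6 mice bearing s.c. B16-F0 flank tumours (5 × 10⁵ cells in PBS). Two mice per time point were killed by CO₂, frozen in liquid nitrogen and cut into 40 µm cryosections, eight slices per mouse. Slice radioactivity was read on a multiwire proportional counter, converted to kBq/g and reported as %ID/g.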

[2] = Biodistribution in tumor of C57BL/6 mouse bearing mouse B16-F0 cells at 0.74 to 0.92 MBq, iv after 6 hrs; type: ADME, organism-based, Neoplasm; procedure, shortened: as §1
[3] = Biodistribution in tumor of C57BL/6 mouse bearing mouse B16-F0 cells at 0.74 to 0.92 MBq, iv after 24 hrs; type: ADME, organism-based, Neoplasm; procedure, shortened: as §1
[4] = Biodistribution in tumor of C57BL/6 mouse bearing mouse B16-F0 cells at 0.74 to 0.92 MBq, iv after 72 hrs; type: ADME, organism-based, Neoplasm; procedure, shortened: as §1
[5] = Ratio of drug level in tumor to liver of C57BL/6 mouse bearing mouse B16-F0 cells at 0.74 to 0.92 MBq, iv after 3 hrs; type: ADME, organism-based
Procedure, shortened: (§2)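 Tumour and organ radioactive concentrations came from whole-body cryosection counting (40 µm slices, eight per mouse, two mice per time) after tail-vein injection of the [¹²⁵I]-labelled compound (0.1 µmol) into male C57BL6 mice bearing s.c. B16-F0 melanoma. Each value is the ratio of the tumour concentration to the organ concentration.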

[6] = Ratio of drug level in tumor to liver of C57BL/6 mouse bearing mouse B16-F0 cells at 0.74 to 0.92 MBq, iv after 6 hrs; type: ADME, organism-based; procedure, shortened: as §2
[7] = Ratio of drug level in tumor to liver of C57BL/6 mouse bearing mouse B16-F0 cells at 0.74 to 0.92 MBq, iv after 24 hrs; type: ADME, organism-based; procedure, shortened: as §2
[8] = system: Brain; assay: Biodistribution in brain of C57BL/6 mouse bearing mouse B16-F0 cells at 0.74 to 0.92 MBq, iv after 1 hr; type: ADME, organism-based
Procedure, shortened: (§3)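 Male C57BL6 mice with s.c. left-flank B16-F0 melanoma (5 × 10⁵ cells in PBS). Two mice per time point frozen in liquid nitrogen after CO₂ sacrifice. Eight 40 µm whole-body cryosections per mouse read by multiwire proportional counter. cpm/mm² converted to kBq/g and expressed as %ID/g.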

[9] = Biodistribution in intestinal content of C57BL/6 mouse bearing mouse B16-F0 cells at 0.74 to 0.92 MBq, iv after 1 hr; type: ADME, organism-based; procedure, shortened: as §3
[10] = Biodistribution in intestinal content of C57BL/6 mouse bearing mouse B16-F0 cells at 0.74 to 0.92 MBq, iv after 3 hrs; type: ADME, organism-based; procedure, shortened: as §3
[11] = Biodistribution in intestinal content of C57BL/6 mouse bearing mouse B16-F0 cells at 0.74 to 0.92 MBq, iv after 6 hrs; type: ADME, organism-based; procedure, shortened: as §3
[12] = Biodistribution in intestinal content of C57BL/6 mouse bearing mouse B16-F0 cells at 0.74 to 0.92 MBq, iv after 24 hrs; type: ADME, organism-based; procedure, shortened: as §3
[13] = Biodistribution in Stomach content of C57BL/6 mouse bearing mouse B16-F0 cells at 0.74 to 0.92 MBq, iv after 6 hrs; type: ADME, organism-based; procedure, shortened: as §3
[14] = Biodistribution in Stomach content of C57BL/6 mouse bearing mouse B16-F0 cells at 0.74 to 0.92 MBq, iv after 24 hrs; type: ADME, organism-based; procedure, shortened: as §3
[15] = system: Liver; assay: Biodistribution in liver of C57BL/6 mouse bearing mouse B16-F0 cells at 0.74 to 0.92 MBq, iv after 1 hr; type: ADME, organism-based; procedure, shortened: as §3
[16] = system: Liver; assay: Biodistribution in liver of C57BL/6 mouse bearing mouse B16-F0 cells at 0.74 to 0.92 MBq, iv after 24 hrs; type: ADME, organism-based; procedure, shortened: as §3
[17] = system: Muscle tissue; assay: Biodistribution in muscle of C57BL/6 mouse bearing mouse B16-F0 cells at 0.74 to 0.92 MBq, iv after 1 hr; type: ADME, organism-based; procedure, shortened: as §3
[18] = system: Muscle tissue; assay: Biodistribution in muscle of C57BL/6 mouse bearing mouse B16-F0 cells at 0.74 to 0.92 MBq, iv after 3 hrs; type: ADME, organism-based; procedure, shortened: as §3
[19] = system: Muscle tissue; assay: Biodistribution in muscle of C57BL/6 mouse bearing mouse B16-F0 cells at 0.74 to 0.92 MBq, iv after 6 hrs; type: ADME, organism-based; procedure, shortened: as §3
[20] = system: Pancreas; assay: Biodistribution in pancreas of C57BL/6 mouse bearing mouse B16-F0 cells at 0.74 to 0.92 MBq, iv after 1 hr; type: ADME, organism-based; procedure, shortened: as §3
[21] = system: Lung; assay: Biodistribution in lung of C57BL/6 mouse bearing mouse B16-F0 cells at 0.74 to 0.92 MBq, iv after 1 hr; type: ADME, organism-based; procedure, shortened: as §3
[22] = system: Lung; assay: Biodistribution in lung of C57BL/6 mouse bearing mouse B16-F0 cells at 0.74 to 0.92 MBq, iv after 3 hrs; type: ADME, organism-based; procedure, shortened: as §3
[23] = system: Lung; assay: Biodistribution in lung of C57BL/6 mouse bearing mouse B16-F0 cells at 0.74 to 0.92 MBq, iv after 6 hrs; type: ADME, organism-based; procedure, shortened: as §3
[24] = system: Spleen; assay: Biodistribution in spleen of C57BL/6 mouse bearing mouse B16-F0 cells at 0.74 to 0.92 MBq, iv after 1 hr; type: ADME, organism-based; procedure, shortened: as §1
[25] = system: Spleen; assay: Biodistribution in spleen of C57BL/6 mouse bearing mouse B16-F0 cells at 0.74 to 0.92 MBq, iv after 3 hrs; type: ADME, organism-based; procedure, shortened: as §1
[26] = system: Spleen; assay: Biodistribution in spleen of C57BL/6 mouse bearing mouse B16-F0 cells at 0.74 to 0.92 MBq, iv after 6 hrs; type: ADME, organism-based; procedure, shortened: as §1
[27] = system: Kidney; assay: Biodistribution in kidney of C57BL/6 mouse bearing mouse B16-F0 cells at 0.74 to 0.92 MBq, iv after 3 hrs; type: ADME, organism-based; procedure, shortened: as §3
[28] = system: Kidney; assay: Biodistribution in kidney of C57BL/6 mouse bearing mouse B16-F0 cells at 0.74 to 0.92 MBq, iv after 6 hrs; type: ADME, organism-based; procedure, shortened: as §3
[29] = system: Blood; assay: Biodistribution in blood of C57BL/6 mouse bearing mouse B16-F0 cells at 0.74 to 0.92 MBq, iv after 1 hr; type: ADME, organism-based; procedure, shortened: as §3
[30] = system: Blood; assay: Biodistribution in blood of C57BL/6 mouse bearing mouse B16-F0 cells at 0.74 to 0.92 MBq, iv after 3 hrs; type: ADME, organism-based; procedure, shortened: as §3
[31] = system: Thyroid gland; assay: Biodistribution in thyroid of C57BL/6 mouse bearing mouse B16-F0 cells at 0.74 to 0.92 MBq, iv after 6 hrs; type: ADME, organism-based; procedure, shortened: as §1
[32] = system: Thyroid gland; assay: Biodistribution in thyroid of C57BL/6 mouse bearing mouse B16-F0 cells at 0.74 to 0.92 MBq, iv after 24 hrs; type: ADME, organism-based; procedure, shortened: as §1
[33] = Biodistribution in uvea of C57BL/6 mouse bearing mouse B16-F0 cells at 0.74 to 0.92 MBq, iv after 1 hr; type: ADME, organism-based, Uveal tract; procedure, shortened: as §1
[34] = Biodistribution in uvea of C57BL/6 mouse bearing mouse B16-F0 cells at 0.74 to 0.92 MBq, iv after 24 hrs; type: ADME, organism-based, Uveal tract; procedure, shortened: as §1

Drug uptake [1]: 4.7 % ID/g
Drug uptake [2]: 5.8 % ID/g
Drug uptake [3]: 2.7 % ID/g
Drug uptake [4]: 2.4 % ID/g
Ratio [5]: 2.2
Ratio [6]: 18.16
Ratio [7]: 39.14
Drug uptake [8]: 0.07 % ID/g
Drug uptake [9]: 52.94 % ID/g
Drug uptake [10]: 90.12 % ID/g
Drug uptake [11]: 61.06 % ID/g
Drug uptake [12]: 1.62 % ID/g
Drug uptake [13]: 22.27 % ID/g
Drug uptake [14]: 0.13 % ID/g
Drug uptake [15]: 5.16 % ID/g
Drug uptake [16]: 0.07 % ID/g
Drug uptake [17]: 0.92 % ID/g
Drug uptake [18]: 0.13 % ID/g
Drug uptake [19]: 0.01 % ID/g
Drug uptake [20]: 5.74 % ID/g
Drug uptake [21]: 2.06 % ID/g
Drug uptake [22]: 0.88 % ID/g
Drug uptake [23]: 0.15 % ID/g
Drug uptake [24]: 1.24 % ID/g
Drug uptake [25]: 0.28 % ID/g
Drug uptake [26]: 0.26 % ID/g
Drug uptake [27]: 0.8 % ID/g
Drug uptake [28]: 0.2 % ID/g
Drug uptake [29]: 0.42 % ID/g
Drug uptake [30]: 0.23 % ID/g
Drug uptake [31]: 8.55 % ID/g
Drug uptake [32]: 5.09 % ID/g
Drug uptake [33]: 5.12 % ID/g
Drug uptake [34]: 3.5 % ID/g
SMILES: CCN(CC)CCNC(=O)c1c[nH]c2ccc([125I])cc2c1=O.Cl.Cl
